# Source: PubChem (several laboratories)
# Most compounds without a hit are left out; they make up all but 2.9% or so of the library.
# SENP6 inh: blocks the human protease SENP6; Q9GZR1; inhibition, % at 10 µM; Recombinant SENP6 catalytic domain, aminoluciferin luminescence; hit rate 1.8% among 330,000; AID 2599;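 active = inhibition above about 50% at the single tested dose, limit read from the data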;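 note: plate controls were DMSO wells with enzyme for no effect and DMSO wells lacking enzyme for full effect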
# SENP8 block-1: inhibitors of human SENP8 protease | Q96LD8 | recombinant SENP8, Nedd8 substrate fluorescence | inhibition, % at 20 µM | hit rate 0.64% among 360,000; in the data active = inhibition mostly above about 40%, no sharp cut-off; inactive = mostly below about 27%
# SENP8 block-2: inhibitors of human SENP8 protease; Q96LD8; inhibition, % at 10 µM; purified SENP8, Z-RLRGG-aminoluciferin cleavage, luminescence; AID 2540; hit rate 1.2% among 330,000; in the data active = inhibition above about 50%
# SENP7 inh: blocks the human protease SENP7; hit rate 1.5% among 330,000; recombinant SENP7, Z-RLRGG-aminoluciferin luminescence, 40 min; Q9BQF6; inhibition, % at 5 µM;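 active = inhibition above about 50% at the single test dose, limit read from the data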;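 note: plate controls were DMSO with enzyme for no effect and no enzyme buffer wells for full effect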
# Target sequence (Q9BQF6 706-1050 limits assumed): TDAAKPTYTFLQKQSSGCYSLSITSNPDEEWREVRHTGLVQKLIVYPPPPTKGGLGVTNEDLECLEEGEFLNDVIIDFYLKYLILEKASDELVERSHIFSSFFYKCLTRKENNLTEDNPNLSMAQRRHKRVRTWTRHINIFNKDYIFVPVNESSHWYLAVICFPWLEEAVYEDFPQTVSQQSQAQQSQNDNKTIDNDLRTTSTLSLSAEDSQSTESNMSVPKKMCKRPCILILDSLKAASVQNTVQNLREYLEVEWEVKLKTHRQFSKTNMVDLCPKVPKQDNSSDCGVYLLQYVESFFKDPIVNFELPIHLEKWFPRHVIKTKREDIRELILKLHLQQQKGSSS
# HSP90 inh: HSP90 refolding inhibition in rabbit reticulocyte lysate; luciferase refolding luminescence, 3 h; inhibition, % at 5.6 µM; hit rate 0.91% among 290,000; AID 1789;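 active = inhibition above the screen-wide mean plus 3 SD, computed separately per campaign, cut at about 16% in these data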;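 note: 0% = DMSO wells and 100% = 60 µM geldanamycin wells; inhibitors lower the luminescence because luciferase stays unfolded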
# SENP1 inh: SENP1 (human) catalytic domain inhibition | inhibition, % at 10 µM | hit rate 0.21% among 360,000 | Q9P0U3 | recombinant SENP1 catalytic domain, CyPet-SUMO1-YPet FRET cleavage;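 active = inhibition at least 30% at 10 µM, raw YFP signal under a set limit, fluorescence ratio 0.5 to 1.5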;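 note: 0% = enzyme with DMSO and 100% = no enzyme wells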
# Target sequence (Q9P0U3 419-644 limits assumed): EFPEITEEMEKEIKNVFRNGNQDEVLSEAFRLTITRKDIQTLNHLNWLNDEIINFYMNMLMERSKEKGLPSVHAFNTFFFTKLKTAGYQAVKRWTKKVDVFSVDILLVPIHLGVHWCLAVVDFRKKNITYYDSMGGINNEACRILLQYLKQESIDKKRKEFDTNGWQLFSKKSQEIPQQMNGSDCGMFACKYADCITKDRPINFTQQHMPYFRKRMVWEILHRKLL
#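 Compound: 10 µM single point, 0.5% DMSO; Test system: hSENP1 catalytic domain, recombinant; Timing: 50 min reaction at room temperature; Technique: FRET, CFP and YFP emission; Control set: no-enzyme wells low, DMSO-plus-enzyme wells high control.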
# Starred values were filed as active, the others as inactive; / = no result given.
SMILES,SENP6 inh,SENP8 block-1,SENP8 block-2,SENP7 inh,HSP90 inh,SENP1 inh
Clc1ccc(CON/C=N/c2ncnc3sccc23)cc1,5.8,17.5,5.7,-1.8,16.9*,1.7
O=c1nc2n(c3ncccc13)CCC2,-3.7,8.1,-1.6,5.7,16.5*,1.1
COc1cc(N=Nc2ccc(Br)cc2)cc(C=O)c1O,/,44.0*,/,/,/,9.5
COc1ccc(NS(=O)(=O)c2ccc(NC(=S)NC(=O)c3cccc(F)c3)cc2)nn1,92.0*,16.7,84.5*,80.4*,-0.4,3.2
CCOc1ccccc1CNCCNC(=O)c1nonc1N,-16.3,11.0,-0.9,-1.4,16.3*,1.8
CCCNC(=O)C1(C)CCCN(Cc2cc(-c3ccccc3)n(C)n2)C1 (stereo not given),/,8.4,/,/,/,3.3
Cc1nn(-c2ccccc2)c(N2CCCC2)c1/C=N/Nc1ccc(S(N)(=O)=O)cc1[N+](=O)[O-],-22.7,47.6*,0.6,-5.9,3.4,3.6
O=C(N/N=C/c1ccc([N+](=O)[O-])s1)c1ccccc1,50.0*,34.4,21.3,14.6,2.9,0.2
O=[N+]([O-])c1cc(Cl)cc(/C=N/Nc2nc3ccccc3s2)c1O,54.4*,13.7,45.3,-5.8,-2.6,-3.5
O=C(c1cnn(-c2ccccc2)c1)c1ccccc1O,85.1*,6.8,80.8*,87.5*,4.6,-3.4
CC(C)(C)OC(=O)CN1C(=O)S/C(=C\c2ccc(-c3cccc(C(=O)O)c3)o2)C1=O,78.0*,/,68.0*,9.0,-5.8,/
CC1CCc2c(sc3ncn(CC(=O)N=Nc4c(O)[nH]c5ccccc45)c(=O)c23)C1 (stereo not given),-11.6,43.6*,-7.7,10.8,2.2,2.7
CC(=O)c1ccc(N2Cc3ccccc3/C2=N\C(=O)Nc2ccc(Cl)cc2)cc1,-12.1,-23.5,-9.5,-11.4,3.9,-2.2
Cc1ccc2occ(/C=C/C(=O)c3ccccc3O)c(=O)c2c1,-10.7,11.9,-16.9,-10.0,2.5,16.4
CC(=O)c1ccc(NC(=O)CSc2nnc(-c3ccco3)c(-c3ccco3)n2)cc1,1.8,44.8*,8.7,17.1,-2.9,15.1
O=C(Nc1cccc(Cl)c1)c1cc(N=Nc2ccc([N+](=O)[O-])cc2Cl)ccc1O,-1.4,43.1*,13.7,7.4,-1.6,4.4
CCOC(=O)c1ccc2c(c1)nc(COc1ccc(OC)cc1)n2CC,7.3,3.1,3.3,2.8,4.5,0.5
Nc1cc(N)c(OCC(F)(F)F)cc1OCC(F)(F)F,11.1,85.3*,21.9,8.0,-0.6,32.0*
Cc1cc(=O)[nH]c(SCC(=O)Nc2ccc(N3CCCCC3)cc2)n1,-0.1,5.7,9.9,-0.8,/,0.6
CCOc1ccc2nc(NC(=O)COC)sc2c1,-26.2,-8.6,1.1,27.5,1.5,-0.6
C[C@@H](c1ccccc1)N1C[C@@H](COCc2ccccc2)Oc2cc(N3CC[C@@H](O)C3)ccc2S1(=O)=O,/,7.3,/,/,/,1.5
CN(C)C(/C=C/Nc1ccc(F)cc1)=C(C#N)C#N,-2.3,7.1,5.1,-3.2,-1.4,0.4
Cc1[nH]n(-c2ccc([N+](=O)[O-])cc2)c(=O)c1C=NCCN1CCN(C(=O)c2ccc(F)cc2)CC1,90.8*,14.4,66.9*,89.5*,13.1,1.1
COc1cc2c(C(=O)Nc3ccccc3F)cn(C)c(=O)c2cc1OC,19.5,17.9,3.6,4.1,0.8,0.2
Fc1cccc(CN2CCN(c3nc4nonc4nc3NC3CC3)CC2)c1,21.9,13.6,-3.0,-6.9,-4.1,-15.4
SMILES,SENP6 inh,SENP8 block-1,SENP8 block-2,SENP7 inh,HSP90 inh,SENP1 inh
Nc1ccc(N2CCN(C(=O)c3cccs3)CC2)cc1,-2.6,49.5*,-7.8,-4.1,0.5,25.9
CCOC(=O)c1[nH]c(C)c(C(=O)/C=C/c2ccc(C(=O)O)cc2)c1C,-35.7,10.9,3.3,1.4,2.5,-0.6
COc1cc(CN2CCNC(=O)C2CC(=O)N(Cc2nccn2C)C(C)C)cc(OC)c1 (stereo not given),-10.1,-37.4,-1.6,7.8,-2.0,-5.6
COC(=O)C1=NN(C(=O)c2cccc(Br)c2)C(O)(c2ccc(Cl)cc2)C1 (stereo not given),-5.5,27.6,0.6,1.5,-3.2,65.2*
CCOc1ccc(NC(=O)c2ccccc2C(=O)c2ccccc2)cc1OCC,11.0,-14.3,-6.7,-5.3,-5.2,-2.0
O=S(=O)(Nc1ncccn1)c1ccc(NC(=S)Nc2ccc(Cl)cc2)cc1,70.1*,39.2,-1.6,-0.1,1.5,0.9
Cc1ccc(N=Cc2cccc(O)c2O)c(C)c1,30.8,109.5*,6.6,6.4,0.0,1.9
O=C(O)c1ccc(N=N/C(=N\Nc2ccc(C(=O)O)cc2)c2ccccc2)cc1,21.6,44.7*,9.6,-3.9,/,4.3
O=c1cc2c(=O)oc3cc(O)c(O)oc3c2c(O)c1O,/,12.6,/,/,-0.9,30.2*
O=C(c1cc(O)c(O)c([N+](=O)[O-])c1)c1ccccc1F,-4.2,39.3*,9.2,-5.2,/,1.5
CN(C)c1ccc(Cc2cc3c(O)ccc(O)c3cc(Cc3ccc(N(C)C)cc3)c2=O)cc1,/,51.7*,/,/,/,7.3
COc1cc(/C=C2/C(=O)NN(c3ccc(C)c(Cl)c3)C2=O)cc([N+](=O)[O-])c1O,0.8,49.5*,3.3,3.5,0.8,2.3
O=C1C(=Cc2cccn2-c2ccc(O)cc2)C(=O)c2ccccc21,6.3,27.9*,5.1,2.5,-1.4,57.7
Cc1cccc(C)c1Nc1nc2ccccc2o1,-10.0,20.2,3.8,-6.7,-1.6,1.2
O=C(O)c1cccnc1C(=O)O,2.0,41.2*,2.4,1.4,/,4.7
CC1=CCC2C(=O)N(c3ccc4ccccc4n3)C(=O)C2C1 (stereo not given),7.2,-9.7,-4.6,6.3,3.9,-2.0
Cc1cccc2c(N=Nc3ccc(S(=O)(=O)Nc4ccc(Cl)cc4)cc3[N+](=O)[O-])c(O)[nH]c12,-13.0,40.2*,0.8,-2.2,0.8,5.2
O=C(N/N=C/c1ccccc1)c1cccc2ccccc12,-11.2,11.6,-0.7,2.8,/,1.4
COc1cc(/C=C2\SC(=O)N(c3ccc(Cl)cc3)C2=O)cc([N+](=O)[O-])c1O,/,37.7,/,/,66.4*,7.4
COc1ccc(C(=O)c2coc(-c3ccccc3C(=O)O)c2C(=O)O)cc1,-12.5,5.2,-2.1,2.7,0.1,0.8
CCOC(=O)N1CCC(Nc2c(-c3ccc(C)c(C)c3)c(=O)c2=O)CC1,4.5,47.2*,0.9,4.5,-1.9,1.9
CN1CCN(S(=O)(=O)c2ccc(NS(=O)(=O)c3ccccc3)cc2)CC1,7.6,0.8,-3.5,-3.5,1.0,0.4
Cc1ccccc1-n1c(C)cc(/C=N/Nc2ccc([N+](=O)[O-])cn2)c1C,-10.1,60.5*,-7.3,4.4,1.7,6.9
CCOC(=O)CN1C(=O)S/C(=C/c2ccc3c(c2)n(C)c(=O)n3C)C1=O,-13.6,-149.9,-2.7,8.0,1.5,-13.0
Nc1nc(-c2ccccc2)c(N=Nc2cccnc2)s1,-28.3,48.4*,-9.2,-7.1,-2.0,4.3
